TAG inh = inhibitors of triacylglycerol accumulation; H9c2 cells, Nile Red lipid (TAG) fluorescence; cells loaded with 200 µM oleic acid; 230,000 tested, 0.66% active; inhibition, % at 12.5 µM;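 active = pattern-corrected inhibition of lipid staining of at least 50% with the nuclear-stain viability signal not falling by more than 50%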;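 note: 0% = DMSO wells and 100% = triacsin C control wells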
Calb FLC = affects C. albicans growth with fluconazole; AID 1979; growth inhibition, % (no concentration beside the values); C. albicans CaCi-2 + fluconazole, Alamar Blue growth, 48 h; 300,000 tested, 0.57% active;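 active = growth inhibition above about 58% in most replicates, limit read from the data, passing the limit was not always enough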;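 note: all wells also contain fluconazole at 8 µg/ml as a sub-toxic cotreatment; 0% = median of DMSO wells and 100% = median of geldanamycin control wells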
GalR3 antag = antagonists of human GalR3; O60755; HEK293 GalR3-CNG cAMP membrane potential fluorescence; galR3 body fused to GalR1 C-terminus; inhibition, % at 3 µM; 360,000 tested, 0.44% active;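 active = inhibition above the screen-wide average plus 3 SD, cut at about 13% in these data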;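 note: forskolin and galanin both at EC90 stimulate the cells; cAMP rise reported by CNG channel membrane potential dye signal; 0% = forskolin plus galanin with DMSO and 100% = forskolin alone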
Target sequence (O60755 1-299 limits assumed): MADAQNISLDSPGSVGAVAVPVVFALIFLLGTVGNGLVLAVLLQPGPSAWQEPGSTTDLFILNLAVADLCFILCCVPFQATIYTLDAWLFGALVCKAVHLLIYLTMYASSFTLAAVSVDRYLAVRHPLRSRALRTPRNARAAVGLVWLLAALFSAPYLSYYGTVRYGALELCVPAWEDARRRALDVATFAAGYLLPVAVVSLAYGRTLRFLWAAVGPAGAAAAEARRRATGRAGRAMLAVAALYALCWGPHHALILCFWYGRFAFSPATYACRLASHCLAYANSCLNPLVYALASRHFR
MC4R antag cAMP = human MC4R antagonism in cAMP assay; inhibition, % at 6.5 µM; 360,000 tested, 0.48% active; AID 540295; MC4R-expressing cells, MTII-stimulated cAMP, LANCE TR-FRET;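 active = inhibition above its plate's cutoff, the mean of tested wells on that plate plus 3 SD, cut at about 29% in these data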;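 note: 0% = Melanotan II alone and 100% = Melanotan II plus saturating MCL0020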
Target sequence (P32245 whole entry, looked up): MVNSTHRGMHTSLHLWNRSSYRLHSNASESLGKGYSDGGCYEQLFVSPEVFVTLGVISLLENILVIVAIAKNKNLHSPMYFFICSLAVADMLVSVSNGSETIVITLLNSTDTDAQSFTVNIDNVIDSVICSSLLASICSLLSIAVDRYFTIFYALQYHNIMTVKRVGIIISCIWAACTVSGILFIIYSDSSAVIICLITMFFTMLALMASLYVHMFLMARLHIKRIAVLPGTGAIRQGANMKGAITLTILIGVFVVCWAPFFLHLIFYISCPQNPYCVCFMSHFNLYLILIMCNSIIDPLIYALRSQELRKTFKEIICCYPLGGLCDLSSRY
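Assay system: human MC4R-expressing U2OS cells; reagent: Melanotan II stimulation of cells; dosing: 6.5 µM single dose; timing: compound 30 min, challenge 1 h, detection 1 h; signal: TR-FRET cAMP assay; replicates: one well per compound, no replicates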
Efflux pump inh = blocks antifungal efflux pumps in multiplex yeast assay | 330,000 tested, 0.44% active | AID 485275 | inhibition, % at 10 µM | S. cerevisiae Candida pump triplex, Nile Red efflux;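 active = plate passing quality check with inhibition over a set limit, or well fluorescence over plate mean plus 4 SD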;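 note: Nile Red retained in pooled yeast measured as flow cytometry median fluorescence; 0% = buffer negative control and 100% = Enniatin B positive control; higher means more Nile Red kept so more efflux inhibition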
MC4R barr agon = activates human MC4R beta-arrestin recruitment; U2OS MC4R beta-arrestin complementation, luminescence; percent of melanotan II response, DMSO zero; activation, % at 8.9 µM; 360,000 tested, 0.98% active; AID 540308;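 active = activation above a per-plate cutoff, the mean activation of sample wells on that plate plus 3 SD, cut at about 8% in these data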
H9c2 TAG conf = confirmation of triacylglycerol accumulation inhibitors. inhibition, % at 12.5 µM. 990 tested, 71% active. shares compounds with TAG inh. H9c2 lipid accumulation, Nile Red fluorescence; cells loaded with 200 µM oleic acid;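 active = mean inhibition across replicates of 40% or more; inactive = mean inhibition below 40%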;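 note: plate controls were DMSO only wells for no effect and Triacsin C treated wells for full effect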
Starred values were filed as active, the others as inactive; ? = inconclusive; . = not tested or not shown. Only some compounds are listed: those with a hit (about 2.9% of all), similar ones and a draw of the others.

SMILES	TAG inh	Calb FLC	GalR3 antag	MC4R antag cAMP	Efflux pump inh	MC4R barr agon	H9c2 TAG conf
CC1(Oc2ccccc2)CCN(Cc2ccc(-c3ccccn3)cc2)C1 (stereo not given)	-24.3	.	-3.2	-0.8	.	8.1	.
CCOc1cc(CNC(C)(C)C)ccc1OCC(=O)Nc1cccc(C(F)(F)F)c1	52.1*	3.7	3.6	13.0	0.6	-0.9	63.3*
CCOc1ccc(CCNS(=O)(=O)c2c(C)nc3sccn3c2=O)cc1OCC	-12.2	.	5.3	13.5	.	-0.7	.
CNc1ccc(-c2cccc([N+](=O)[O-])c2)cn1	8.5	.	-4.4	11.6	.	0.7	.
COc1ccc(-c2cc(C(F)F)n3ncc(C(=O)Nc4cccc(S(=O)(=O)N5CCOCC5)c4)c3n2)cc1	58.4*	16.3	-2.7	15.8	-0.2	0.6	50.4*
CC1(C(=O)Nc2cccc3ccccc23)CCN1C(=O)C1(c2ccccc2)CCCC1 (stereo not given)	18.4	.	-5.6	11.9	.	-1.1	.
COc1ccc(Br)c(Cn2c(C)c(C(=O)NCc3ccc4c(c3)OCCO4)sc2=O)c1	11.1	.	-1.8	1.5	.	-0.3	.
CCCC1O[C@@H]2C[C@H]3[C@@H]4CCC5=CC(=O)C=C[C@]5(C)[C@H]4[C@@H](O)C[C@]3(C)[C@]2(C(=O)CO)O1 (stereo not given in full)	66.3*	.	.	8.7	-0.1	-0.3	79.3*
NC(=O)c1csc(CCNC(=O)c2ccccc2)n1	11.9	.	-5.9	8.1	.	-1.5	.
CCOC(=O)c1cc(CC)sc1NC(=O)c1cc(OC)c(OC)c(OC)c1	65.6*	-1.0	-3.3	5.9	-0.1	-0.2	36.9
CN(C)CCCNC(=O)C[C@H]1C[C@H](C(=O)N2CCCCC2)[C@@]2(CCc3ccccc3)c3[nH]c4cc(-c5ccco5)ccc4c3CCN2C1=O	57.0*	.	-6.1	19.3	0.6	-0.4	70.2*
COc1cc2c3c(c1)c(C1=NC(=S)NC1=O)c(O)n3C(C)(C)C=C2C	83.1*	0.0	-4.1	4.1	-0.3	-1.6	66.2*
Clc1cccc(Nc2nc(-c3ccncc3)nc3ccccc23)c1	66.5*	22.6	-0.9	-2.7	0.2	2.4	51.8*
NC(=O)NC(=O)COC(=O)c1sc2ccccc2c1Cl	2.8	-0.5	5.1	-0.8	0.0	5.2	.
COc1ccccc1/C=C/C(=O)NCC(=O)N/N=C/c1cc(Br)ccc1OC	53.6*	-5.2	-4.6	2.1	0.0	-1.0	39.8
CCc1nnc(NC(=O)c2cc3c(s2)CCCCC3)s1	50.0*	14.1	-2.3	-1.7	-0.1	-2.9	12.0
CCOC(=O)c1cc(CC)sc1NC(=O)c1cc([N+](=O)[O-])ccc1N1CCOCC1	91.5*	-0.8	-0.7	-4.1	0.7	-1.6	59.8*
CCC(CC)CC1CN2CCc3cc(OC)c(OC)cc3C2CC1(O)CC (stereo not given)	-24.6	.	-3.6	1.9	.	0.2	.
CN(C)CCCNC(=O)C[C@H]1C[C@H](C(=O)N2CCCCC2)[C@@]2(C)c3[nH]c4cc(-c5ccco5)ccc4c3CCN2C1=O	57.8*	.	1.9	4.6	-0.2	-0.7	22.5
COc1ccccc1OCc1ccc(C(=O)N2N=C(C(F)F)CC2(O)C(F)F)o1 (stereo not given)	.	4.2	-4.6	-3.0	0.1	3.9	.
COc1ccc(NC2=NC(=S)N(c3ccc(C)cc3)C23CCCCC3)cc1	56.8*	-13.3	1.9	2.6	-0.1	-0.7	29.9
CC1(C(=O)O)CCCN(C(=O)c2ccc(OC(F)F)cc2)C1 (stereo not given)	-1.4	.	-6.2	2.7	.	0.6	.
CNC(=O)C[C@H]1C(=O)N(c2ccccc2)C[C@@H]1CSC	-4.7	.	-5.4	0.5	.	-0.9	.
Cc1ccccc1N1CCN(S(=O)(=O)c2nnc(NC(=O)c3ccco3)s2)CC1	.	3.7	-6.4	1.6	-0.4	0.9	.
O=S(=O)(CCNCc1ccco1)NC1CCCCC1	0.2	.	0.3	10.2	.	0.4	.
SMILES	TAG inh	Calb FLC	GalR3 antag	MC4R antag cAMP	Efflux pump inh	MC4R barr agon	H9c2 TAG conf
O=C(COc1ccc(-c2ccccc2)cc1)N/N=C/c1ccccc1Br	-7.4	-7.2	0.8	4.6	-0.3	5.9	.
CCc1cnc(Nc2nc(C(N)Cc3ccc(Cl)cc3)cs2)nc1 (stereo not given)	19.8	.	-3.8	-5.9	.	0.4	.
COC(=O)[C@]1(CC(C)C)N[C@H](c2ccc(-c3cccc(Cl)c3)cc2)[C@@H]2C(=O)N(C)C(=O)[C@@H]21	60.8*	-1.2	-3.2	1.6	0.2	0.3	35.7
CCN(CC)CCNC(=O)c1cc2c(=O)n(CC)c3ccccc3c2s1	.	-4.6	-16.4	13.5	-0.1	2.1	.
CC(C)C[C@H]1CNC(=O)C(=O)N1C[C@H]1CCCN1C[C@H](CC(C)C)N1C[C@H](Cc2ccccc2)N(CCc2ccccc2)C(=O)C1=O	.	.	-7.2	.	.	.	.
CN(C)CCCNc1nc2sc3c(c2c(=O)n1CCc1ccccc1)CCCCC3	59.6*	0.8	-4.9	1.1	-0.1	1.0	34.4
Cc1csc(-c2nc3ccccc3n2C(C)c2nc3ccccc3[nH]2)c1 (stereo not given)	.	.	-3.5	.	.	.	.
COc1ccc(C[C@H]2CN3C(=NC[C@@H]3Cc3ccc(O)cc3)N2C[C@H](C)NC(=O)CCC2CCCCC2)cc1	51.0*	-1.6	-5.1	8.2	0.1	0.3	39.4
N=c1n(CCO)c2ccccc2n1CCOc1ccc(Cl)cc1Cl	90.7*	13.1	1.7	-9.3	0.2	-0.2	64.2*
O=C(OCc1ccc(Br)cc1)c1cc([N+](=O)[O-])ccc1N1CCOCC1	52.0*	.	-5.5	-15.1	.	-0.7	61.2*
Cc1noc(C)c1-c1ccc(C(=O)NCc2cccs2)c2occc12	6.9	.	-7.3	5.0	.	0.0	.
CC(=O)Nc1ccc(NC(=O)CCN2C(=O)c3ccccc3C2=O)cc1	.	33.3	-1.7	0.6	0.1	-1.2	.
Cc1ccc(C(=O)Nc2cc(C)c(OCC(=O)N3CCOCC3)c(C)c2)cc1	63.2*	-3.6	-3.5	3.0	0.0	-0.3	41.6*
CC(C)OC(=O)[C@@H](Cc1ccccc1)N[C@H](/C=C/c1ccccc1)[C@@H](O)Cc1ccccc1	.	.	1.6	.	.	.	.
CCOC(=O)c1cnn(-c2nc(-c3ccccc3)nc3c2COC(C)(C)C3)c1N	53.7*	8.4	1.8	6.2	0.2	-1.0	20.2
C=C(C)c1cccc(C(C)(C)NC(=O)N2CCC(C(N)=O)CC2)c1	58.7*	?	-1.0	5.3	-0.1	2.5	7.2
Cc1ccc(C(=O)NCCN2C3=NC[C@H](C(C)C)N3C[C@H]2Cc2ccc(O)cc2)cc1Br	56.6*	-24.6	3.8	3.2	0.0	-0.7	40.2*
CCN(C(=O)COC(=O)c1ccc([N+](=O)[O-])o1)c1cccc2ccccc12	69.4*	.	1.0	6.7	0.5	-1.0	88.2*
CCCCCCSc1ccc([C@H]2N[C@@](CC(C)C)(C(=O)OC)[C@H]3C(=O)N(C)C(=O)[C@@H]23)cc1OC	63.7*	12.0	-8.8	6.1	0.1	-0.6	54.9*
C=CCN1C(=O)c2n[nH]c(C)c2C1c1ccc(C)cc1 (stereo not given)	.	.	-3.6	.	.	.	.

Screening results from PubChem BioAssay.
